Screens: PubChem BioAssay, The Scripps Research Institute Molecular Screening Center
mABHD4 FP = inhibits mouse alpha/beta hydrolase domain 4. Q8VD66. purified mABHD4, FP-Rh probe fluorescence polarization. inhibition, % at 8.92 µM. 370,000 tested, 0.54% active. AID 720543;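 active = inhibition exceeding the mean over every tested compound plus 3 SD, cut at about 30% in these data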;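 also: 0% = plate median of compound wells and 100% = S159A mutant with DMSO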
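Material: mouse ABHD4 enzyme, wild type; Benchmarks: S159A mutant high control, sample median low control; Buffer or medium: HEPES pH 7.0, NaCl, Pluronic buffer; Signal: fluorescence polarization; Read-out: percent inhibition of probe binding, normalized to plate controls; Timing: pre-incubation 45 min, probe exposure 60 min, at 25 °C; Dosing: 8.92 µM, single dose.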
SIAE inh = human SIAE inhibition, primary screen | SIAE FP-Rh probe binding, fluorescence polarization | inhibition, % at 9.66 µM | 370,000 tested, 0.69% active | AID 1053197;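 active = inhibition above a cutoff: mean of compounds within the control limits plus 3 SD of those, cut at about 17% in these data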;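 also: 0% = plate median of compound wells and 100% = probe without SIAE protein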
Target sequence (Q9HAT2 whole entry, looked up): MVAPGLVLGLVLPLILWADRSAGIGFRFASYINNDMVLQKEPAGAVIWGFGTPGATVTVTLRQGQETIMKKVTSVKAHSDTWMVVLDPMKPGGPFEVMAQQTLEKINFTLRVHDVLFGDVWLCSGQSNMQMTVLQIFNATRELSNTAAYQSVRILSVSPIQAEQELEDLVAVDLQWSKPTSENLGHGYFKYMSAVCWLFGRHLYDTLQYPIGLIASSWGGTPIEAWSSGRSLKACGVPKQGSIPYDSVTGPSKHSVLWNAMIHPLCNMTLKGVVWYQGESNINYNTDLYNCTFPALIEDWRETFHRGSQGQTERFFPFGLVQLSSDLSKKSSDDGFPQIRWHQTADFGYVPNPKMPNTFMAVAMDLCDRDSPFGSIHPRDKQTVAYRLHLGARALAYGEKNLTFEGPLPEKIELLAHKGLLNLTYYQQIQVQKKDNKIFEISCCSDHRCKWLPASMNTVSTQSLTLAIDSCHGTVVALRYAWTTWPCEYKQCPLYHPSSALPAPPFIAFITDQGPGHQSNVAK
TCR-CD3 inh = blocks the human TCR-CD3 interaction | TAMRA-labeled TCR probe fluorescence, biochemical | inhibition, % at 9.4 µM | 360,000 tested, 0.37% active; in the data active = inhibition above about 19%;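 also: recombinant mutant TCR 2C K166C tagged with TAMRA read by polarization; 0% = receptor in buffer alone and 100% = receptor with positive control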
HTRA1 inhibitor = inhibitors of human serine peptidase HTRA1; Q92743; recombinant HTRA1, FP-rhodamine activity-based probe, fluorescence polarization; inhibition, % at 5.96 µM; 340,000 tested, 0.5% active; AID 504803; in the data active = inhibition above about 36%;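 also: 0% = enzyme with DMSO and 100% = wells lacking enzyme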
rCAG binder-1 = r(CAG) repeat RNA binding; TO-PRO-1 dye displacement fluorescence; inhibition, % at 3 µM; 370,000 tested, 1.3% active;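 active = inhibition above the plate cutoff, the mean of all test compounds on that plate plus 3 SD, cut at about 35% in these data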;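 also: 0% = DMSO alone and 100% = 100 µM mitoxantrone as full dye displacement; higher means more dye released from RNA so lower well fluorescence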
rCAG binder conf = r(CAG) RNA repeat binding, confirmation; shares compounds with rCAG binder-1; AID 652065; TO-PRO-1 dye displacement fluorescence; 4,300 tested, 70% active; inhibition, % at 3 µM;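 active = inhibition above a per-plate cutoff, the mean inhibition of sample wells plus 3 SD, cut at about 35% in these data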;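 also: loss of TO-PRO-1 fluorescence as compound displaces dye from 1x1 AA loop RNA; 0% = DMSO only wells and 100% = 100 µM mitoxantrone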
DNA CAG counter = counter-screen for rCAG RNA binders: DNA CAG dye complex inhibitors; 4,300 tested, 94% active; d(CAG) DNA oligo TO-PRO-1 dye displacement, fluorescence; shares compounds with rCAG binder-1; inhibition, % at 3 µM;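 active = inhibition above its plate's cutoff, the mean test-well inhibition plus 3 SD, cut at about 4.8% in these data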;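 also: 0% = DNA dye mix with DMSO and 100% = 100 µM mitoxantrone; hits displace the dye from DNA and so lower well fluorescence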
dCAG dye DR = disrupts DNA CAG TO-PRO-1 complex in dose response; IC50, µM; DNA CAG/GTC duplex TO-PRO-1 dye displacement fluorescence; shares compounds with rCAG binder-1; 250 tested, 20% active; in the data active = IC50 below about 10 µM
dCAG TOPRO ctr = DNA CAG dye complex inhibition, late stage dose response. shares compounds with rCAG binder-1. d(CAG) DNA duplex TO-PRO-1 dye displacement, fluorescence. IC50, µM. 30 tested, 80% active. AID 720649
rCAG binder-2 = molecules binding r(CAG) RNA repeats, late stage dose response; IC50, µM; shares compounds with rCAG binder-1; 30 tested, 100% active; r(CAG) RNA TO-PRO-1 dye displacement, fluorescence
Active calls of the source: *; nt = not tested or not shown. Sampled rows, rich in hits. Any-hit rate of the full collection: about 2.5%. Unless noted, no rule for the calls is given here.

SMILES	mABHD4 FP	SIAE inh	TCR-CD3 inh	HTRA1 inhibitor	rCAG binder-1	rCAG binder conf	DNA CAG counter	others
COc1cc(-n2c(=S)[nH]c3ccccc3c2=O)c(Cl)cc1Cl	-13	1	-6	-7	4	nt	nt
COc1cc(C=C2C(=O)NC(=O)NC2=O)ccc1O	0	4	-2	3	-5	nt	nt
O=c1[nH]c(=S)n(-c2ccccc2)c(O)c1C=NCc1ccccn1	2	1	-4	nt	-1	nt	nt
Nc1ccccc1C(=O)OCCOc1ccccc1	-10	6	-5	-8	-5	nt	nt
C/C(=N\NC(=O)c1ccncc1)c1c(O)[nH]c(=O)[nH]c1=O	5	2	4	nt	-1	nt	nt
CCOc1ccc(/C=C2/C(=O)NC(=O)N(CCc3ccc(F)cc3)C2=O)cc1	-6	-14	-2	2	35*	3	2
CCC(C)n1c(O)c(C=NCCN2CCOCC2)c(=O)[nH]c1=S (stereo not given)	2	0	-1	1	-3	nt	nt
CC(C)c1ccc(N2C(=O)NC(=O)/C(=C/C=C/c3ccco3)C2=O)cc1	-23	-35	-19	8	54*	29	9.4*
Cc1cc2c(C(C)C)c(O)c(O)c(C=O)c2c(O)c1-c1c(C)cc2c(C(C)C)c(O)c(O)c(C=O)c2c1O	92*	19*	5	nt	97*	94*	81*
CCOC(=O)c1cc(C)sc1/N=C/C1C(=O)NC(=S)NC1=O	-10	-12	-18	-6	-7	nt	nt
O=C1NC(=O)N(Cc2ccc(F)cc2)C(=O)/C1=C\C=C\c1ccco1	-11	-10	-12	1	52*	18	7.6*
COc1ccc(CN2C(=O)NC(=O)/C(=C/c3cc(OC)c(OC)c(OC)c3)C2=O)cc1	2	7	-4	-3	15	nt	nt
CCC(=NCc1cccnc1)c1c(O)n(-c2ccc(Cl)cc2)c(=O)[nH]c1=O	-8	-1	-3	6	-2	nt	nt
COc1ccc(N2C(=O)/C(=C/c3ccc(C)o3)C(=O)NC2=S)c(OC)c1	12	5	17	2	44*	nt	nt
Cn1cccc1/C=C1\C(=O)NC(=O)N(Cc2ccccc2)C1=O	23	11	-3	16	40*	7	2
COc1ccc2c3c([nH]c2c1)C(C)NCC3 (stereo not given)	10	6	25*	18	14	nt	nt
CCCCCn1c(=O)c(C(=O)Nc2ccccc2N)c(O)c2ccccc21	2	1	5	10	3	nt	nt
C#CCN(C)[C@H](C)Cc1ccccc1	0	0	3	0	2	nt	nt
COc1ccc(CN2C(=O)NC(=O)/C(=C/c3ccoc3)C2=O)cc1	-38	-9	-8	-8	53*	45*	17*
CCCN1CCC[C@@H]2Cc3[nH]ncc3C[C@H]21	-1	3	-6	-1	2	nt	nt
O=C1NC(=O)N(Cc2ccco2)C(=O)/C1=C/c1cccn1CCOc1ccccc1Cl	-13	-24	-3	-1	49*	11	5.7*
CC(C)n1c(=O)c(C=Nc2ccc(S(N)(=O)=O)cc2)c(O)n(Cc2ccco2)c1=O	-12	-12	-12	-1	35*	20	9.8*
NC(=O)CN1C2CCC1CC(NC(=O)C1CC1)C2 (stereo not given)	9	2	-5	3	3	nt	nt
CC/C(=N\NC(=O)c1ccccc1O)c1c(O)n(C2CCCCC2)c(=O)[nH]c1=O	17	-7	18	36	59*	72*	29*	dCAG dye DR=2.8*;dCAG TOPRO ctr=2.4*;rCAG binder-2=0.99*
C/C(=N\NC(N)=O)c1c(O)n(C)c(=O)n(C)c1=O	-1	2	-5	-3	1	nt	nt
SMILES	mABHD4 FP	SIAE inh	TCR-CD3 inh	HTRA1 inhibitor	rCAG binder-1	rCAG binder conf	DNA CAG counter	others
CCN(CC)c1ccc(/C=C2\C(=O)NC(=O)N(Cc3ccco3)C2=O)cc1	-65	-84	-78	-40	24	nt	nt
CCc1ccc(N2C(=O)NC(=O)/C(=C\C=C\c3ccco3)C2=O)cc1	-14	-15	-15	8	45*	19	9.3*
O=C(O)Cn1cc(/C=C2\C(=O)NC(=O)N(Cc3ccco3)C2=O)c2ccccc21	-2	-7	2	-11	45*	62*	23*
COC(=O)C1=C(c2ccccc2)C[C@@H]2CC[C@H]1N2C(=O)NC1CC1	-5	3	5	0	-2	nt	nt
O=C1NC(=O)N(Cc2ccccc2)C(=O)/C1=C\c1ccco1	-23	-4	-17	3	48*	35*	11*
Cc1cc(C)cc(N2C(=O)NC(=O)/C(=C\C=C\c3ccco3)C2=O)c1	-14	-31	-17	11	39*	15	7.7*
Cn1cccc1/C=C1/C(=O)NC(=O)N(Cc2ccccc2)C1=O	2	5	2	25	49*	5	4
CC1(C)CC(=O)C(C=NCCN2CCN(C(=O)Cc3ccc(Cl)cc3)CC2)=C(O)C1	0	0	0	1	-9	nt	nt
COc1cc(C(CN)CC(=O)O)ccc1O (stereo not given)	2	0	3	7	1	nt	nt
COC(=O)N(c1ccccc1)P1(=S)OCCO1	-2	4	0	2	-3	nt	nt
CCOc1ccc(N2C(=O)/C(=C/c3ccco3)C(=O)NC2=S)cc1	nt	nt	nt	54*	nt	nt	nt
COc1ccc(N=C(C)c2c(O)[nH]c(=O)[nH]c2=O)cc1	2	5	0	2	-1	nt	nt
CCCCN1C(=O)/C(=C/C=C/c2ccco2)C(=O)NC1=S	-113	-75	-91	-41	76*	66*	26*	dCAG dye DR=3.1*;dCAG TOPRO ctr=3.1*;rCAG binder-2=1.4*
CCCCN1C(=O)/C(=C/c2ccc(N(C)C)cc2)C(=O)N(Cc2ccco2)C1=O	-85	-77	-40	-69	54*	33	10*
O=c1ccc2c(O)c3ccoc3cc2o1	4	-5	3	-4	1	nt	nt
